Assay results published in ChEMBL document CHEMBL1146090, “Similarity based virtual screening: a tool for targeted library design” (J Med Chem, 2006).

How the values were obtained:
[1] = Viability of HL cells at 50 uM; format: cell-based; conditions: human, read-out: Activity
Outline: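 Viable HL cells counted through intracellular LDH after 3 days exposure to 50 μM agent. Medium removed, cells washed twice and lysed, then LDH measured with the same kit. Percentage derived against LDH from unexposed cultures. Mean of four replicates, single experiment.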

[2] = test system: HL; assay: Cytotoxicity against HL cells at 50 uM; format: functional
[3] = test system: Chlamydia pneumoniae; assay: Antibacterial activity against Chlamydia pneumoniae in HL cells at 1 uM; format: functional
Outline: (§1)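 HL host cells (RPMI 1640, 10% FBS, 2 mM L-glutamine, 37 °C, 5% CO2) seeded 5×10^4/well; after 24 h, confluent monolayers inoculated by centrifugation (550 × g, 60 min) with C. pneumoniae Kajaani 7 EBs, 4×10^5 IFU/mL. Agent added in antibiotic-free medium plus 0.5 μg/mL cycloheximide; 72 h, 37 °C. Methanol-fixed; europium-labelled genus-specific antibody, time-resolved fluorometry. Two experiments on different days, six replicates each, averaged.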

[4] = test system: Chlamydia pneumoniae; assay: Antibacterial activity against Chlamydia pneumoniae in HL cells at 70 uM; format: functional; outline: as §1
[5] = test system: Chlamydia pneumoniae; assay: Antibacterial activity against Chlamydia pneumoniae in HL cells at 5 uM; format: functional; outline: as §1
[6] = test system: Chlamydia pneumoniae; assay: Antibacterial activity against Chlamydia pneumoniae in HL cells at 50 uM; format: functional; outline: as §1

Which viability at 50 µM [1] does the source give for `O=C(Nc1cccc(-c2nc3ccccc3[nH]2)c1)c1ccccc1` here?
The viability at 50 µM was 95.5%.

And the cytotoxicity [2]?
The cytotoxicity was 1.2%.

And the inhibition at 1 µM [3]?
The inhibition at 1 µM was 14.6%.

And the inhibition at 70 µM [4]?
Its inhibition at 70 µM is 69.1%.

What about the inhibition at 5 µM [5] of the same compound?
The inhibition at 5 µM was 19.7%.

What about the inhibition at 50 µM [6] of the same compound?
Its inhibition at 50 µM is 69.6%.

For `c1ccc(-c2cc3ncnc(NCc4ccc5c(c4)OCO5)c3s2)cc1`, which viability at 50 µM [1] is on record?
Its viability at 50 µM is 98.2%.

What about the cytotoxicity [2] of the same compound?
Its cytotoxicity is 0.4%.

And the inhibition at 1 µM [3]?
The inhibition at 1 µM was 2.1%.

What about the inhibition at 70 µM [4] of the same compound?
The inhibition at 70 µM was 71.2%.

And the inhibition at 5 µM [5]?
Its inhibition at 5 µM is 58.8%.

And the inhibition at 50 µM [6]?
Its inhibition at 50 µM is 68.6%.

Which viability at 50 µM [1] does the source give for `O=C(Nc1cccc(-c2nc3ccccc3[nH]2)c1)c1cccs1` here?
The viability at 50 µM was 98%.

What about the cytotoxicity [2] of the same compound?
Its cytotoxicity is 1.2%.

What about the inhibition at 1 µM [3] of the same compound?
The inhibition at 1 µM was 39.5%.

And the inhibition at 70 µM [4]?
The inhibition at 70 µM was 92.6%.

And the inhibition at 5 µM [5]?
The inhibition at 5 µM was 41.2%.

What about the inhibition at 50 µM [6] of the same compound?
The inhibition at 50 µM was 90.5%.

For `Nc1nc(Nc2ccc(Cl)cc2)nc(-c2cc(Cl)ccc2O)n1`, which viability at 50 µM [1] is on record?
The viability at 50 µM was 95%.

What about the cytotoxicity [2] of the same compound?
Its cytotoxicity is 1.4%.

What about the inhibition at 1 µM [3] of the same compound?
The inhibition at 1 µM was 0%.

And the inhibition at 70 µM [4]?
Its inhibition at 70 µM is 83.9%.

What about the inhibition at 5 µM [5] of the same compound?
Its inhibition at 5 µM is 76%.

What about the inhibition at 50 µM [6] of the same compound?
The inhibition at 50 µM was 79.8%.

What does the source list for `Nc1nc(Nc2ccccc2)nc(Nc2ccccc2)n1`?
viability at 50 µM [1]: 83.4%; cytotoxicity [2]: 3.7%; inhibition at 1 µM [3]: 0%; inhibition at 70 µM [4]: 100%; inhibition at 5 µM [5]: 0%; inhibition at 50 µM [6]: 72.8%

Which viability at 50 µM [1] does the source give for `O=C(Nc1ccc2c(c1)OCCO2)c1cccc(COc2cc(Cl)ccc2Cl)c1` here?
The viability at 50 µM was 86.2%.

And the cytotoxicity [2]?
Its cytotoxicity is 2.3%.

And the inhibition at 1 µM [3]?
The inhibition at 1 µM was 0%.

And the inhibition at 70 µM [4]?
Its inhibition at 70 µM is 93.6%.

What about the inhibition at 5 µM [5] of the same compound?
Its inhibition at 5 µM is 15.3%.

What about the inhibition at 50 µM [6] of the same compound?
Its inhibition at 50 µM is 81.8%.

Which results are given for `N=C(NOC(=O)Nc1ccccc1)c1ccc2nonc2c1`?
viability at 50 µM [1]: 100%; cytotoxicity [2]: 0%; inhibition at 1 µM [3]: 0%; inhibition at 70 µM [4]: 72.5%; inhibition at 5 µM [5]: 0.2%; inhibition at 50 µM [6]: 56.1%

For `N=C(NOC(=O)Nc1cccc(Cl)c1)c1ccc2nonc2c1`, which viability at 50 µM [1] is on record?
Its viability at 50 µM is 99.3%.

And the cytotoxicity [2]?
The cytotoxicity was 1.1%.

What about the inhibition at 1 µM [3] of the same compound?
The inhibition at 1 µM was 0%.

What about the inhibition at 70 µM [4] of the same compound?
The inhibition at 70 µM was 99.3%.

And the inhibition at 5 µM [5]?
Its inhibition at 5 µM is 6.8%.

What about the inhibition at 50 µM [6] of the same compound?
The inhibition at 50 µM was 85.5%.
